Experimental data as given in article PMC9298314 (The Febs Journal, 2021).
Peptide text beside a SMILES is read from it.

What was measured:
BT‐474 = assay: CellTiter‐Blue cell viability assay; type: cell-based, human; conditions: read-out: IC50 (µM) BT‐474, 24 h, peptide 0.01 to 100 µM, serum‐free medium
Procedure, shortened: (§1)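 Cells were seeded per mL as follows: BT‑20, SKBR3 and Hs68 at 1.5×10⁵; BT‑474 at 3.0×10⁵; MCF 10A at 4.0×10⁵; MDA‑MB‑231 at 1.0×10⁵. After 24 h, wells were PBS‑washed twice and exposed to test compound in complete serum‑free medium for 24 h at 37 °C, 5% CO₂. CellTiter‑Blue was added for 3 h and fluorescence read at 560/590 nm. Untreated cells set 100%, 1% Triton X‑100 set 0%. IC50 came from a log(inhibitor)–normalized response fit, using independent cultures on different days.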

Hs68 = assay: CellTiter‐Blue cell viability assay; type: cell-based, human; conditions: read-out: IC50 (µM) Hs68, 24 h, peptide 0.01 to 100 µM, serum‐free medium
Procedure, shortened: as §1

BT‐20 = assay: CellTiter‐Blue cell viability assay; type: cell-based, human; conditions: read-out: IC50 (µM) BT‐20, 24 h, peptide 0.01 to 100 µM, serum‐free medium
Procedure, shortened: as §1

SKBR3 = assay: CellTiter‐Blue cell viability assay; type: cell-based, human; conditions: read-out: IC50 (µM) SKBR3, 24 h, peptide 0.01 to 100 µM, serum‐free medium
Procedure, shortened: as §1

MDA‐MB‐231 [1] = assay: CellTiter‐Blue cell viability assay; type: cell-based, human; conditions: read-out: IC50 (µM) MDA‐MB‐231, 24 h, peptide 0.01 to 100 µM, serum‐free medium
Procedure, shortened: as §1

[2] = system: human red blood cells (RBCs); assay: Hemolytic activity; type: cell-based; conditions: 100 µM peptide, human RBCs 0.25% v/v in PBS pH 7.4, 24 h, 37 °C
Procedure, shortened: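 Blood spun 1000 g for 10 min at 4 °C and washed three times. RBCs held at 0.25% v/v in PBS pH 7.4 with a peptide series (0.01–100), 24 h at 37 °C with gentle agitation. After spinning 1000 g for 5 min at 4 °C, supernatant hemoglobin read at A415. PBS is 0% and 1% Triton X‐100 is 100%; melittin served as peptide control. % = (A − Aneg)/(Apos − Aneg) × 100.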

MCF 10A = assay: CellTiter‐Blue cell viability assay; type: cell-based, human; conditions: read-out: IC50 (µM) MCF 10A, 24 h, peptide 0.01 to 100 µM, serum‐free medium
Procedure, shortened: as §1

MDA‐MB‐231 [3] = assay: Internalization of CF‐labeled peptide, flow cytometry and confocal microscopy; type: cell-based, human; conditions: CF‐labeled peptide 1 µM, flow cytometry
Procedure, shortened: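 Cells seeded 5.0 × 10⁴ per well for 24 h, then washed. Exposed to CF‐labelled peptide (final 1) for 15, 60, 360 and 1440 min at 37 °C, 5% CO₂. Collected and washed; 10 000 cells read by flow cytometry, with autofluorescence subtracted. Duplicates on three independent days.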

| Molecule | IC50 (BT‐474) | IC50 (Hs68) | IC50 (BT‐20) | IC50 (SKBR3) | IC50 (MDA‐MB‐231 [1]) | H max (% hemolysis at the highest concentration tested) [2] | IC50 (MCF 10A) | Fluorescence intensity decay with time, MDA‐MB‐231 (MDA‐MB‐231 [3]) |
| --- | --- | --- | --- | --- | --- | --- | --- | --- |
| C[C@H](NC(=O)[C@H](CCCCN)NC(=O)[C@H](Cc1ccc(O)cc1)NC(=O)[C@H](CCCCN)NC(=O)[C@H](CCCCN)NC(=O)[C@H](CCCCN)NC(=O)[C@H](Cc1ccc(O)cc1)NC(=O)[C@H](CCCNC(=N)N)NC(=O)[C@H](CCCCN)NC(=O)[C@@H](N)CCCCN)C(=O)N[C@@H](Cc1ccc(O)cc1)C(=O)N[C@@H](CCCCN)C(=O)N1CCC[C@H]1C(=O)N[C@@H](Cc1ccc(O)cc1)C(=O)N[C@@H](CCCCN)C(=O)N[C@@H](CCCCN)C(=O)N[C@@H](CCCCN)C(=O)N[C@@H](CCCCN)C(=O)N[C@@H](CCCCN)C(=O)N[C@@H](Cc1ccccc1)C(N)=O [vCPP0275] (H-KKRYKKKYKAYKPYKKKKKF-NH2) | > 100 µM | > 100 µM | 44.8 ± 1.1 µM | 34 ± 1 µM | > 100 µM | 14.6 ± 0.9% | > 100 µM |  |
| CF‐WRRRYRRWRRRRRWRRRPRR‐amide [CF‐vCPP2319] |  |  |  |  |  |  |  | decreases slowly during 24 h |
| CC(C)C[C@H](NC(=O)CNC(=O)[C@H](CC(C)C)NC(=O)[C@H](CC(C)C)NC(=O)[C@H](CCC(N)=O)NC(=O)[C@H](CCCNC(=N)N)NC(=O)[C@H](CC(C)C)NC(=O)[C@@H](NC(=O)[C@H](CC(C)C)NC(=O)[C@H](CCCNC(=N)N)NC(=O)[C@@H](N)CCCNC(=N)N)[C@@H](C)O)C(=O)NCC(=O)N[C@@H](CO)C(=O)N[C@@H](CCCNC(=N)N)C(=O)N[C@@H](CCCNC(=N)N)C(=O)N[C@@H](CCCNC(=N)N)C(=O)N[C@@H](CCCNC(=N)N)C(=O)N[C@@H](CCCNC(=N)N)C(=O)N[C@@H](CO)C(=O)N[C@@H](CCCNC(=N)N)C(N)=O [vCPP0769] (H-RRLTLRQLLGLGSRRRRRSR-NH2) | 37.5 ± 1.7 µM | 53.4 ± 0.7 µM | 3.5 ± 1.5 µM | 21.1 ± 2 µM | 9 ± 0.1 µM | 56.2 ± 1.5% | 55.4 ± 1.7 µM |  |
